Measurements published in ChEMBL document CHEMBL1153337, “Small molecule antagonists of the gonadotropin-releasing hormone (GnRH) receptor: structure-activity relationships of small heterocyclic groups appended to the 2-phenyl-4-piperazinyl-benzimidazole template” (Bioorg Med Chem Lett, 2009).
Converted amounts (≈) assume the structure as drawn.

Legend:
[1] = biological target: T1, Gonadotropin-releasing hormone receptor (Homo sapiens) (UniProt P30968); test: Displacement of [125I]-(D-Trp6)-GnRH from human GnRH receptor at 50 nM
T1 sequence (whole entry): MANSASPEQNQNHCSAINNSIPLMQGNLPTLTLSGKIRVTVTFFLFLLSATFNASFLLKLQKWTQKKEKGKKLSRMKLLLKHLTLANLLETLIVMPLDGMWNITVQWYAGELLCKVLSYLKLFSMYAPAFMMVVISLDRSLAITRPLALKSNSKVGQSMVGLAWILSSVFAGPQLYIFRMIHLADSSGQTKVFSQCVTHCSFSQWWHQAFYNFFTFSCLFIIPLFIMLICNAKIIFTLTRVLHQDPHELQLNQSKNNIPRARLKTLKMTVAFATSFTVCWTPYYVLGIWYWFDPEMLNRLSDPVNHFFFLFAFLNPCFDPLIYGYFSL

[2] = biological target: CYP2D6 (Homo sapiens, UniProt P10635); test: Inhibition of CYP2D6 at 3 uM; type: ADME
CYP2D6, sequence (P10635 whole entry): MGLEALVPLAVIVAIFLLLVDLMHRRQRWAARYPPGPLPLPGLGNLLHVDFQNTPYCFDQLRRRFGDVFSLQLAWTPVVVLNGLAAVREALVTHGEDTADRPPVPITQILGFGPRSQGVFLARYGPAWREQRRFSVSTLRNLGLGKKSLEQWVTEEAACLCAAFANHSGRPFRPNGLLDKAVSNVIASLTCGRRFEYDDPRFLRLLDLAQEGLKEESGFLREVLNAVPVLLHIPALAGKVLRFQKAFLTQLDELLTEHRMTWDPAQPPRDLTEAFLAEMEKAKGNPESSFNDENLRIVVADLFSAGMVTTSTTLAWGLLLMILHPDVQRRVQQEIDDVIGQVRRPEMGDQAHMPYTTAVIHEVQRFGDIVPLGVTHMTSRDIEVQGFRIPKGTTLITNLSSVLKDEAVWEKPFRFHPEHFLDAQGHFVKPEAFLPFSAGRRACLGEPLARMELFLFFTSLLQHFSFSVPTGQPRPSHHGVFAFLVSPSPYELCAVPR

[3] = biological target: T2, Gonadotropin-releasing hormone receptor (Homo sapiens, UniProt P30968); test: Antagonist activity at human recombinant GnRH receptor expressed in HEK293 cells assessed as reduction in (D-Trp6)-GnRH-stimulated IP production by whole cell assay; type: functional, cell-based
T2 sequence (P30968 whole entry): T1 sequence (whole entry)
Procedure, shortened: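 Whole-cell assay, cells stimulated with (D-Trp6)-GnRH; compound-driven reduction of inositol phosphate read as IC50.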

[4] = biological target: CYP3A4 (Homo sapiens, UniProt P08684); test: Inhibition of CYP3A4 at 3 uM; type: ADME
CYP3A4, sequence (P08684 whole entry): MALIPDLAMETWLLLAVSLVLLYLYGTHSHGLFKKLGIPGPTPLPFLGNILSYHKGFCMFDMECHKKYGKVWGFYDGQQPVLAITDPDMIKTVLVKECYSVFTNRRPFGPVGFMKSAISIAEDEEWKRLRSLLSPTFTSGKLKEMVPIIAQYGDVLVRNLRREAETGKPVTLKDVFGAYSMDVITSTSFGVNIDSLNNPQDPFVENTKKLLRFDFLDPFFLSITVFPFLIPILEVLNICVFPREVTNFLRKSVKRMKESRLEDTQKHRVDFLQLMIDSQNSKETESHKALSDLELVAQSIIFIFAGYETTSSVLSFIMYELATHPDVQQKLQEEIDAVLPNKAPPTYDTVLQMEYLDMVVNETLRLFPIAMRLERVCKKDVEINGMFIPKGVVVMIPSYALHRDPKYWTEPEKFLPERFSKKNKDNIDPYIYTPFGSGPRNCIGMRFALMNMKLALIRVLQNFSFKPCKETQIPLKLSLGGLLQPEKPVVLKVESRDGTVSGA

[5] = biological target: T3, Gonadotropin-releasing hormone receptor (Rattus norvegicus, UniProt P30969); test: Displacement of [125I]-(D-Trp6)-GnRH from rat GnRH receptor
T3 sequence (P30969 whole entry): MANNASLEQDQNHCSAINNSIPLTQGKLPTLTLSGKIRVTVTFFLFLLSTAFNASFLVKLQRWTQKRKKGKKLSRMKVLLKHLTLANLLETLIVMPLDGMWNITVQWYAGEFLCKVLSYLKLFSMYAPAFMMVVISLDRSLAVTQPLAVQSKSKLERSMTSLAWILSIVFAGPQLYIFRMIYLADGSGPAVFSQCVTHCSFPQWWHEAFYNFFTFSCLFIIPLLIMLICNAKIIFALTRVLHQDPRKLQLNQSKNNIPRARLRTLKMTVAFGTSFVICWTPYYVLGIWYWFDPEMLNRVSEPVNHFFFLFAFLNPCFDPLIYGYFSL
Procedure, shortened: (§1)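 Competition binding at overexpressed human or rat GnRH receptors against 125I-(D-Trp6)-GnRH; IC50 averaged from two independent experiments run in triplicate.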

[6] = Solubility at pH 7.4; type: physicochemical; settings: buffer
[7] = biological target: T2, Gonadotropin-releasing hormone receptor; test: Displacement of [125I]-(D-Trp6)-GnRH from human GnRH receptor; procedure, shortened: as §1
[8] = Metabolic stability in rat liver microsomes assessed as half life; type: ADME, Microsome
[9] = biological target: CYP2C9 (Homo sapiens, UniProt P11712); test: Inhibition of CYP2C9 at 3 uM; type: ADME
CYP2C9, sequence (P11712 whole entry): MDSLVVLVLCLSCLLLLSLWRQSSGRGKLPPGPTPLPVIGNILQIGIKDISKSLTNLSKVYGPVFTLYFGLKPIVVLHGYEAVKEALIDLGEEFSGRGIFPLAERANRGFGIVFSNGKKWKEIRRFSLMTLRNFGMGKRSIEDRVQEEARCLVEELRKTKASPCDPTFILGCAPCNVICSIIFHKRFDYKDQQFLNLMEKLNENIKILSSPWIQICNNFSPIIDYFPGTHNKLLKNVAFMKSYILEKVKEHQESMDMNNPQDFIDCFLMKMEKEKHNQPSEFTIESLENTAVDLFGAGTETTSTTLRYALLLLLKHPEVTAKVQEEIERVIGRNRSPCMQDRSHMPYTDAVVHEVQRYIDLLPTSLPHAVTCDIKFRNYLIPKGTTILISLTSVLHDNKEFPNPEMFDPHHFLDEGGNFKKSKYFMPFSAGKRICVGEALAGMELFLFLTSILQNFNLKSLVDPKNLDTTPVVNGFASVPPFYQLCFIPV

[10] = Reduction in leutinizing hormone release in (D-Trp6)-GnRH-stimulated rat primary pituitary cells by RIA; type: functional, cell-based; settings: Pituitary gland cell
Procedure, shortened: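 Primary rat pituitary cells stimulated with (D-Trp6)-GnRH; compound-driven reduction of LH release read as IC50.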

[11] = tested on: Rattus norvegicus; test: Oral bioavailability in orchidectomized Sprague-Dawley rat at 20 mg/kg after 1 day; type: ADME, organism-based; settings: in vivo, 24 h
Procedure, shortened: (§2)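 Orchidectomized SD rats, single oral dose of 20 mg/kg in 0.4 N HCl/2% TWEEN 80; iv arm 1 mg/kg in 20% DMSO/PEG 200 for bioavailability; one-day PK study.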

[12] = tested on: Rattus norvegicus; test: AUC (0 to alpha) in orchidectomized Sprague-Dawley rat at 20 mg/kg, po after 1 day; type: ADME, organism-based, Plasma; parameters: dose 20 mg/kg, route oral; settings: in vivo, 24 h; procedure, shortened: as §2
[13] = Half life in orchidectomized Sprague-Dawley rat at 1 mg/kg, iv after 1 day; type: ADME, organism-based; parameters: dose 1 mg/kg, route intravenous; settings: male, in vivo
Procedure, shortened: (§3)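 Orchidectomized SD rats, single iv dose of 1 mg/kg in 20% DMSO/PEG 200; one-day PK study.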

[14] = Volume of distribution at steady state in orchidectomized Sprague-Dawley rat at 1 mg/kg, iv after 1 day; type: ADME, organism-based; parameters: dose 1 mg/kg, route intravenous; settings: male, in vivo, read-out: Vdss; procedure, shortened: as §3
[15] = Half life in orchidectomized Sprague-Dawley rat at 20 mg/kg, po after 1 day; type: ADME, organism-based; parameters: dose 20 mg/kg, route oral; settings: male, in vivo; procedure, shortened: as §2
[16] = Metabolic stability in rat liver microsomes assessed as compound remaining at 1 uM after 15 mins; type: ADME, Microsome; settings: read-out: Stability

| Structure (SMILES) | Activity [1] [%] | IC50 [5] [nM] | IC50 [7] [nM] | also measured |
| --- | --- | --- | --- | --- |
| Cc1nc(CN2CCN(c3cccc4[nH]c(-c5ccc(C(C)(C)C)cc5)nc34)CC2)c[nH]1 | – | 28 | 7.5 | inhibition at 3 µM [2]: 14%; IC50 [3]: 44 nM; inhibition at 3 µM [4]: 85%; solubility [6]: 46 µg/mL (≈ 107 µM); half-life [8]: > 30 min; inhibition at 3 µM [9]: 23%; IC50 [10]: 250 nM |
| CCc1nc(C)c(CN2CCN(c3cccc4[nH]c(-c5ccc(C(C)(C)C)cc5)nc34)CC2)s1 | – | 120 | 20 | – |
| Cc1cc(CN2CCN(c3cccc4[nH]c(-c5ccc(C(C)(C)C)cc5)nc34)CC2)n(C)n1 | – | 310 | 23 | – |
| CCc1cc(CN2CCN(c3cccc4[nH]c(-c5ccc(C(C)(C)C)cc5)nc34)CC2)nn1C | – | 350 | 43 | – |
| Cc1nn(C)c(C)c1CN1CCN(c2cccc3[nH]c(-c4ccc(C(C)(C)C)cc4)nc23)CC1 | – | 450 | 38 | – |
| Cc1nc(C)c(CN2CCN(c3cccc4[nH]c(-c5ccc(C(C)(C)C)cc5)nc34)CC2)o1 | – | 740 | 31 | – |
| CCc1nc(CN2CCN(c3cccc4[nH]c(-c5ccc(C(C)(C)C)cc5)nc34)CC2)c(C)o1 | – | 550 | 27 | – |
| CCCn1c(CC)nc(C)c1CN1CCN(c2cccc3[nH]c(-c4ccc(C(C)(C)C)cc4)nc23)CC1 | – | 120 | 57 | – |
| CCCCn1cnc(C)c1CN1CCN(c2cccc3[nH]c(-c4ccc(C(C)(C)C)cc4)nc23)CC1 | 67 | – | – | – |
| CCCn1cc(CN2CCN(c3cccc4[nH]c(-c5ccc(C(C)(C)C)cc5)nc34)CC2)nc1C | – | 41 | 18 | F [11]: 100%; inhibition at 3 µM [2]: 13%; IC50 [3]: 43 nM; AUC [12]: 3830 ng·h/mL; inhibition at 3 µM [4]: 85%; half-life [13]: 54 min; Vd [14]: 0.2 L/kg; solubility [6]: 55 µg/mL (≈ 117 µM); half-life [8]: 25 min; inhibition at 3 µM [9]: 19%; IC50 [10]: 240 nM; half-life [15]: 174 min |
| Cc1nc(CN2CCN(c3cccc4[nH]c(-c5ccc(C(C)(C)C)cc5)nc34)CC2)c(C)s1 | – | – | 21 | – |
| Cc1nc(C)c(CN2CCN(c3cccc4[nH]c(-c5ccc(C(C)(C)C)cc5)nc34)CC2)s1 | – | – | 27 | – |
| CCc1nc(CN2CCN(c3cccc4[nH]c(-c5ccc(C(C)(C)C)cc5)nc34)CC2)cn1C | – | 78 | 18 | – |
| CCCn1cnc(CN2CCN(c3cccc4[nH]c(-c5ccc(C(C)(C)C)cc5)nc34)CC2)c1C | – | 47 | 12 | – |
| CCc1cc(CN2CCN(c3cccc4[nH]c(-c5ccc(C(C)(C)C)cc5)nc34)CC2)n(C)n1 | – | 250 | 22 | – |
| Cc1c(CN2CCN(c3cccc4[nH]c(-c5ccc(C(C)(C)C)cc5)nc34)CC2)ncn1C(C)C | – | 61 | 19 | – |
| CCc1nc(CN2CCN(c3cccc4[nH]c(-c5ccc(C(C)(C)C)cc5)nc34)CC2)cn1CC | – | 69 | 11 | – |
| Cn1nccc1CN1CCN(c2cccc3[nH]c(-c4ccc(C(C)(C)C)cc4)nc23)CC1 | 25 | – | – | – |
| CCn1nc(CN2CCN(c3cccc4[nH]c(-c5ccc(C(C)(C)C)cc5)nc34)CC2)cc1C | 32 | – | – | – |
| CCn1cc(CN2CCN(c3cccc4[nH]c(-c5ccc(C(C)(C)C)cc5)nc34)CC2)c(=O)[nH]c1=O | – | – | – | inhibition at 3 µM [2]: 0%; inhibition at 3 µM [4]: 74%; remaining at 0.25 h, 1 µM [16]: 12%; solubility [6]: 13 µg/mL (≈ 26.7 µM); half-life [8]: 5 min; inhibition at 3 µM [9]: 34%; IC50 [10]: 59 nM |
| Cc1ccc(CN2CCN(c3cccc4[nH]c(-c5ccc(C(C)(C)C)cc5)nc34)CC2)o1 | – | – | 705 | – |
| CCc1nc(C)c(CN2CCN(c3cccc4[nH]c(-c5ccc(C(C)(C)C)cc5)nc34)CC2)o1 | – | 320 | 37 | – |
| CC(C)(C)c1ccc(-c2nc3c(N4CCN(Cc5cnc[nH]5)CC4)cccc3[nH]2)cc1 | – | 290 | 21 | – |
| CC(C)(C)c1ccc(-c2nc3c(N4CCN(Cc5ncc[nH]5)CC4)cccc3[nH]2)cc1 | 40 | – | – | – |
| Cn1cnc(CN2CCN(c3cccc4[nH]c(-c5ccc(C(C)(C)C)cc5)nc34)CC2)c1 | – | 98 | 33 | – |
| Cc1cc(CN2CCN(c3cccc4[nH]c(-c5ccc(C(C)(C)C)cc5)nc34)CC2)nn1C | – | – | 83 | – |
| Cc1n[nH]c(C)c1CN1CCN(c2cccc3[nH]c(-c4ccc(C(C)(C)C)cc4)nc23)CC1 | – | – | 68 | – |
| CCCCc1nc(CN2CCN(c3cccc4[nH]c(-c5ccc(C(C)(C)C)cc5)nc34)CC2)cn1C | – | 58 | 26 | – |

The next lines start with results.

| Activity [1] [%] | IC50 [5] [nM] | IC50 [7] [nM] | Structure (SMILES) | also measured |
| --- | --- | --- | --- | --- |
| 26 | – | – | CCc1nc(C)sc1CN1CCN(c2cccc3[nH]c(-c4ccc(C(C)(C)C)cc4)nc23)CC1 | – |
| – | 49 | 8 | CCc1nc(CN2CCN(c3cccc4[nH]c(-c5ccc(C(C)(C)C)cc5)nc34)CC2)c(C)n1CC | IC50 [3]: 13 nM; solubility [6]: 25 µg/mL (≈ 51.6 µM); half-life [8]: 12 min; IC50 [10]: 296 nM |
| 7 | – | – | CC(C)(C)c1ccc(-c2nc3c(N4CCN(Cc5ccc[nH]5)CC4)cccc3[nH]2)cc1 | – |
| 26 | – | – | CC(C)(C)c1ccc(-c2nc3c(N4CCN(Cc5nccs5)CC4)cccc3[nH]2)cc1 | – |
| 6 | – | – | CC(C)(C)c1ccc(-c2nc3c(N4CCN(Cc5ccsc5)CC4)cccc3[nH]2)cc1 | – |
| – | 49 | 46 | CCCCn1cnc(CN2CCN(c3cccc4[nH]c(-c5ccc(C(C)(C)C)cc5)nc34)CC2)c1C | inhibition at 3 µM [2]: 21%; IC50 [3]: 71 nM; inhibition at 3 µM [4]: 84%; solubility [6]: 3 µg/mL (≈ 6.19 µM); half-life [8]: > 30 min; inhibition at 3 µM [9]: 53%; IC50 [10]: 570 nM |
| – | 57 | 29 | CCCn1c(CC)nc(CN2CCN(c3cccc4[nH]c(-c5ccc(C(C)(C)C)cc5)nc34)CC2)c1C | – |
| 6 | – | – | Cn1cccc1CN1CCN(c2cccc3[nH]c(-c4ccc(C(C)(C)C)cc4)nc23)CC1 | – |
| – | 34 | 10 | Cc1nc(CN2CCN(c3cccc4[nH]c(-c5ccc(C(C)(C)C)cc5)nc34)CC2)cn1C | inhibition at 3 µM [2]: 3%; IC50 [3]: 23 nM; inhibition at 3 µM [4]: 66%; solubility [6]: 51 µg/mL (≈ 115 µM); half-life [8]: 9 min; inhibition at 3 µM [9]: 12%; IC50 [10]: 300 nM |
| – | 51 | 10 | CCn1cc(CN2CCN(c3cccc4[nH]c(-c5ccc(C(C)(C)C)cc5)nc34)CC2)nc1C | – |
| 20 | – | – | CC(C)(C)c1ccc(-c2nc3c(N4CCN(Cc5ccoc5)CC4)cccc3[nH]2)cc1 | – |
| – | 850 | 90 | Cc1ncoc1CN1CCN(c2cccc3[nH]c(-c4ccc(C(C)(C)C)cc4)nc23)CC1 | – |
| 24 | – | – | CC(C)(C)c1ccc(-c2nc3c(N4CCN(Cc5cccs5)CC4)cccc3[nH]2)cc1 | – |
| 12 | – | – | CC(C)(C)c1ccc(-c2nc3c(N4CCN(Cc5ccco5)CC4)cccc3[nH]2)cc1 | – |
| 4 | – | – | CCCCc1nc(C)c(CN2CCN(c3cccc4[nH]c(-c5ccc(C(C)(C)C)cc5)nc34)CC2)s1 | – |
